High-throughput results as filed in PubChem.
This is a sample that favours compounds with a hit; in the whole collection about 4.5% have one here.
UPR CHOP act = activators of apoptotic CHOP UPR arm, primary screen, cell-based, CHO-CHOP luciferase reporter, luminescence, uHTS; UPR activation; percent of tunicamycin response over DMSO baseline; activation, % at 10 µM; 0.34% of 330,000 active;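 active = at 10 µM dose, activation of 40% or more, normalized to positive control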
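Dosing – one dose, 10 µM in 0.5% DMSO · System – CHO-CHOP cells, stable luciferase reporter of PERK-eIF2a-CHOP signalling · Input – 500 cells/well · Control set – tunicamycin 10 µg/mL final as positive, DMSO-only wells as negative · Timing – 6 h compound treatment, 37 °C · Measure – % activation vs tunicamycin · Technique – luminescence read with Steady-Glo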
CHOP inh = inhibitors of CHOP promoter induction, primary screen, cell-based, unfolded protein response, luciferase reporter; AID 2732, 2010; CHO-K1 CHOP-promoter luciferase, tunicamycin-induced, 15-18 h; 3.8% of 220,000 active; inhibition, % at 10 µM;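 active = compounds that reduced the stress-induced luciferase reporter signal by more than about 70% of percent inhibition, limit read from the data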
p97 ATPase inh = inhibitors of human p97 ATPase, primary screen, biochemical | Transitional endoplasmic reticulum ATPase (Homo sapiens), P55072 | recombinant p97 ATPase, Kinase-Glo ATP luminescence, 3 h | inhibition, % at 8 µM | 0.42% of 220,000 active; in the data active = inhibition above about 15%
Target sequence (P55072 whole entry, looked up): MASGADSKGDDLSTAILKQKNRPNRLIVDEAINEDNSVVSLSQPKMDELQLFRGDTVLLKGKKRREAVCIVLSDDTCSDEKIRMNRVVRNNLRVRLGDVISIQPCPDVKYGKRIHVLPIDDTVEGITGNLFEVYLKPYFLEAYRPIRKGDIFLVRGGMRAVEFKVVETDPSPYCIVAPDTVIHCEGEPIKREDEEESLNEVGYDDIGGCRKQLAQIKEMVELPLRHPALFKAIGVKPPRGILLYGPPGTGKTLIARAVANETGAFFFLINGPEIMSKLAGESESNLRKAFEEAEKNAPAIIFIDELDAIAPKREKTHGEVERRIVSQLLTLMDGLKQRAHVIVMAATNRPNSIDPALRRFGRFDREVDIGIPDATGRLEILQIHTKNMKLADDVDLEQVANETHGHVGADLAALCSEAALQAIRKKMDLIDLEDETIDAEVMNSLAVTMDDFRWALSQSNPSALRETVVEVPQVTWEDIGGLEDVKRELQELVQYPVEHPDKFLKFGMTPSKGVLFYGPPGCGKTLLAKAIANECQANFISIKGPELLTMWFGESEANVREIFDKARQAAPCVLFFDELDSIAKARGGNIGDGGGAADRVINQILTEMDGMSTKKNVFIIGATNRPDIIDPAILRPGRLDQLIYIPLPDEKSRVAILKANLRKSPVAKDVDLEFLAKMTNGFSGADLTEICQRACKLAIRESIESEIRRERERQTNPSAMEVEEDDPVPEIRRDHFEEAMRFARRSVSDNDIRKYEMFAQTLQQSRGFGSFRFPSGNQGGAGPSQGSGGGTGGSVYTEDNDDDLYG
UPR XBP1 act = activators of adaptive XBP1 UPR arm, primary screen, cell-based, CHO-XBP1 luciferase reporter, luminescence, uHTS | IRE1-XBP1 UPR activation; percent of tunicamycin response, DMSO as zero | activation, % at 20 µM | 0.33% of 330,000 active;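 active = versus positive control, 20 µM dose yields 30% or more activation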
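Material: CHO cell line with stable XBP1 luciferase reporter; schedule: 16-18 h cell attachment at 37 °C, then 6 h compound exposure; signal: glow luminescence from Steady-Glo reagent; medium: serum-containing F12 medium, 10% FBS; benchmarks: tunicamycin 10 µg/mL and vehicle-only wells; read-out: percent activation relative to tunicamycin reference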
PfM18AAP inh = PfM18AAP inhibitors, malaria aminopeptidase, primary screen, biochemical, QFRET, recombinant enzyme | M18 aspartyl aminopeptidase (Plasmodium falciparum 3D7) | H-Glu-NHMec fluorogenic cleavage | inhibition, % at 7.35 µM | 1.2% of 290,000 active;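 active = inhibition above the campaign mean inhibition over all tested compounds plus 3 SD, cut at about 28% in these data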
HCV NS3 hel inh = inhibitors of HCV NS3 helicase, primary screen, biochemical, Cy5 molecular beacon fluorescence; Hepatitis C virus NS3 helicase; inhibition, % at 10.9 µM; 0.56% of 290,000 active; AID 1800, 2009; NS3 helicase DNA unwinding;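 active = inhibition above the mean of all tested compounds plus 3 SD, set per campaign, cut at about 35% in these data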
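assay system = NS3 helicase fragment of HCV | buffer or medium = MOPS pH 6.5, MgCl2, DTT, Tween20, BSA | timing = 60 min unwinding reaction at 25 °C after ATP addition | signal = Cy5 beacon fluorescence read at start and 1 h | read-out basis = % inhibition of unwinding | control set = low DMSO, high thioflavine S at 110 µM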
Numbers stand for hits; 0 = inactive; - = no result given.

SMILES	UPR CHOP act	CHOP inh	p97 ATPase inh	UPR XBP1 act	PfM18AAP inh	HCV NS3 hel inh
COC(=O)c1c(NC(=O)C2CC=CCC2C(=O)O)sc2c1CCCCC2 (configuration not stated)	0	-	-	0	29	0
CC(=O)c1c(C)oc2ccc(NS(=O)(=O)c3ccc(C)cc3)cc12	0	-	-	0	0	0
Cc1cccc(OCCSc2nc3ccccc3n2CC(=O)O)c1	0	-	-	0	0	0
CCCCCOC(=O)Nc1nnc(CCCCC)s1	0	95	0	0	0	0
Cc1ccc2c(c1)SC1=NC(c3ccccc3)(C(F)(F)F)NC(=O)N12 (configuration not stated)	0	70	0	0	0	0
CC/C(=N\Nc1ccc([N+](=O)[O-])cc1[N+](=O)[O-])c1ccc(O)cc1	0	-	-	0	0	0
CC(C)(C)n1nnnc1C(c1ccc(C(F)(F)F)cc1)N(Cc1ccc(F)cc1)Cc1ccco1 (configuration not stated)	0	82.4	0	0	0	0
COc1ccccc1-c1c(C)nn2c(N)c(-c3ccccc3)cnc12	0	-	-	0	0	0
CC1CCC(C(C)C)C(OC(=O)COC(=O)c2cccn2C)C1 (configuration not stated)	0	0	0	0	0	0
O=C(NC1CC2CCC(C1)N2Cc1ccccc1)c1ccccc1Cl (configuration not stated)	0	-	-	0	0	0
Cc1ccc(OCC(=O)N(C)CC(=O)N(CC(C)C)c2c(N)n(CC(C)C)c(=O)[nH]c2=O)c(C)c1	0	-	-	0	-	-
O=C(N/N=C/c1ccc(-c2cccc([N+](=O)[O-])c2)o1)[C@H]1C[C@@H]1c1ccccc1	0	0	0	0	0	0
COc1ccc(-c2cc(C(F)(F)F)c3c(N)c(C(=O)NCCSC)sc3n2)cc1	0	-	-	55	0	0
Nc1c(S(=O)(=O)c2cccs2)c2nc3ccccc3nc2n1/N=C/c1cccc(O)c1	0	89	0	0	0	0
COc1ccc(-c2ccc(CCC(=O)O)n2Cc2ccco2)cc1	0	0	0	0	0	0
Cc1ccc(CSCC(=O)N/N=C/c2sccc2C)cc1	0	95	0	0	0	0
COc1cccc2c(Cl)c(CC=C(Cl)Cl)c(C)nc12	0	87	0	0	0	0
Cc1cc(C)nc(Nc2ncc(O)n2-c2ccc(C)c(C)c2)n1	0	0	0	0	0	0
CCN(CC)C(=O)c1ccccc1NC(=O)c1cccc(S(=O)(=O)N(CC)CC)c1	0	0	0	0	0	0
CC(C(=O)Nc1ccccc1-c1ccccc1)N(C)Cc1nc2ccccc2c(=O)[nH]1 (configuration not stated)	0	0	0	0	0	0
CCC(C)c1ccc(-n2c(=O)c3ccccc3n3c(=S)[nH]nc23)cc1 (configuration not stated)	0	-	-	0	0	0
Cc1ccc(OCCC(=O)OCC(=O)c2c(N)n(C)c(=O)n(C)c2=O)cc1	0	-	-	0	-	-
O=C(Nc1ccc(Cl)c([N+](=O)[O-])c1)C(Sc1ccccc1)c1ccccc1 (configuration not stated)	0	83	0	0	0	0
COc1ccc(-c2cnnc(N/N=C/c3ccc(O)c(O)c3)n2)cc1	0	0	0	0	48	0
Cc1ccc(-c2ccccc2)n1-c1ccc(C(=O)O)cc1	0	0	0	0	0	0
SMILES	UPR CHOP act	CHOP inh	p97 ATPase inh	UPR XBP1 act	PfM18AAP inh	HCV NS3 hel inh
Cc1nn(S(=O)(=O)c2ccccc2)c(C)c1Sc1ccc([N+](=O)[O-])cc1	0	80.2	0	0	0	0
Oc1ccc2ccccc2c1/C=N/c1nccs1	0	0	0	0	0	0
COc1ccc(-c2nc(CSCC(=O)N3CCN(c4cccc(C)c4)C(C)C3)c(C)o2)cc1OC (configuration not stated)	0	76.4	0	0	0	0
O=c1c(-c2ccccc2)c(O)c2cccc3c2n1CCC3	0	0	0	0	0	0
CCOC(CCNC(=O)c1cn(C)c(=O)c2c1c1ccccc1n2C)OCC	0	-	-	0	0	0
O=C(NC1CCSC1=O)C1CC(=O)N(c2ccc(F)cc2)C1 (configuration not stated)	0	-	-	0	0	0
Cc1occc1C(=O)NNC(=S)Nc1ccccc1	0	0	0	0	0	0
CC(C)(C)OC(=O)C[C@@H]1C/C=C\C[C@H](CC(=O)N[C@H](CO)Cc2ccccc2)C(=O)N[C@H](C(C)(C)C)COC1=O	0	-	-	0	-	-
O=C(COc1cccc(Cl)c1)Nc1cc(S(=O)(=O)N2CCOCC2)ccc1N1CCOCC1	0	0	0	0	0	0
Cc1n(Cc2ccccc2)c2ccccc2[n+]1Cc1ccccc1	0	-	-	0	0	0
CCN(CCNC(=O)C1CCCN(S(=O)(=O)CC)C1)c1ccccc1 (configuration not stated)	0	0	0	0	0	0
Cc1cccc(-c2nnc3sc(-c4ccccc4C)nn23)c1	0	83	0	0	0	0
CC(C)Oc1ccc(Cc2cnc(=S)[nH]c2N)cc1	0	0	0	0	31	0
O=C(CSc1nc2ccccc2c(=O)n1Cc1ccc(F)cc1)NCc1cccs1	0	82	0	0	0	0
Cc1cccc(NC(=S)NC(C)(C)CC(C)(C)C)c1	0	85	0	0	0	0
Cc1ccc(NC(=O)CN(C)C(=O)c2ccc(Cl)nc2)cc1	0	-	-	0	0	0
COc1ccc(-c2cc(C(F)(F)F)nc(SCC(=O)Nc3cc(C)on3)n2)cc1	0	0	0	0	0	0
O=C(ON=C1CCN(S(=O)(=O)c2ccccc2)CC1)c1ccc(F)cc1	0	0	0	0	0	0
CCCCc1c(C)c(C#N)c2nc3ccccc3n2c1Cl	-	106	0	-	0	0
O=C(Nc1ccccc1N1CCCC1)C1CC(=O)N(Cc2ccccc2)C1 (configuration not stated)	0	-	-	0	-	-
Cc1c(Cl)cccc1NC(=O)CCNC(=O)N1CC(=O)Nc2ccccc21	0	-	-	0	0	0
COc1ccccc1N1CCN(CCC(=O)Nc2cccc(Cl)c2)CC1	0	-	-	0	0	0
Fc1ccc(Br)cc1C1C=C(c2ccc(Br)s2)Nc2ncnn21 (configuration not stated)	0	-	0	0	39	0
Cc1noc(C)c1C(=O)NNc1ccc(C(C)C)cc1	0	0	0	0	0	0
O=C(NNc1ccccc1)Nc1ccccc1F	0	-	-	0	30	0
CN(C)C(=S)Nn1c(-c2ccccc2)nc2ccccc2c1=O	0	0	0	0	0	0
O=c1/c(=C\c2cccn2-c2ccccc2)sc2nc3ccccc3n12	-	0	0	-	0	0
CC(C)(CC(=O)N1CCN(c2ccc(Cl)cc2)CC1)CC1=NS(=O)(=O)c2ccccc2N1	0	71	0	0	0	0
